The values that follow come from ChEMBL document CHEMBL2021854, “2-Aminopyrimidine based 4-aminoquinoline anti-plasmodial agents. Synthesis, biological activity, structure-activity relationship and mode of action studies” (Eur J Med Chem, 2012).

The nature of data set [1]: Inhibition of beta-hematin formation assessed as Ferriprotoporphyrin IX biomineralisation at 1 mg/ml after 24 hrs. In kind it is functional. The method in brief: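 Hemin chloride (0.5 mg/ml in DMSO) mixed with 0.5 M sodium acetate buffer pH 4.4 and drug or solvent control, incubated 37 °C for 24 h. Pellet washed with DMSO to remove unreacted hemin, dissolved in 0.1 N NaOH, absorbance read at 405 nm; percent inhibition relative to control. Highest concentration tested 1 mg/ml.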

For the next data set, the system named is Human betaherpesvirus 5. Description: Antiviral activity against Human cytomegalovirus Davis infected in HEL cells assessed as inhibition of virus plaque formation after 4 days. Format: functional, organism-based. To be noted: Human betaherpesvirus 5, Davis, 96 h.
Another data set concerns Coxsackievirus B4. Nature of the data set: Antiviral activity against Coxsackie virus B4 infected in human HeLa cells assessed as inhibition of virus-induced cytopathogenicity after 4 days. Format: functional, organism-based. As to conditions: Enterovirus B, 96 h. The method in brief:
(§1)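 Confluent HEL, Vero or HeLa monolayers were inoculated with 100 CCID50 of virus in the presence of varying concentrations of compound. Cytopathicity was scored when it reached completion in untreated, virus-infected control cultures.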

The subject of data set [2] is Influenza A virus. Nature of the data set: Antiviral activity against Influenza A virus H3N2 infected in MDCK cells assessed as inhibition of virus-induced cytopathogenicity after 4 days by colorimetric formazan-based MTS assay. To be noted: 96 h. Format: functional, organism-based.
Data set [3] relates to Influenza A virus. Nature of the data set: Antiviral activity against Influenza A virus H1N1 infected in MDCK cells assessed as reduction visual scoring of virus-induced cytopathogenicity after 4 days. In kind it is functional, organism-based. As to conditions: 96 h. In short, it runs like this: (§2)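 MDCK monolayers infected with 100 CCID50 of influenza A (H1N1 or H3N2) or influenza B, with varying compound concentrations. Cytopathicity read when untreated infected controls reached complete CPE.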

The subject of another data set is Human alphaherpesvirus 1. Nature of the data set: Antiviral activity against HSV1 KOS infected in HEL cells assessed as inhibition of virus-induced cytopathogenicity after 4 days. Format: functional, organism-based. As to conditions: Human alphaherpesvirus 1, KOS, 96 h. In short, it runs like this:
(§3)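 Confluent HEL or HeLa monolayers infected with 100 CCID50 of virus in the presence of varying compound concentrations.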

Data set [4] deals with Influenza A virus. Description: Antiviral activity against Influenza A virus H3N2 infected in MDCK cells assessed as reduction visual scoring of virus-induced cytopathogenicity after 4 days. In kind it is functional, organism-based. As to conditions: 96 h. In short, it runs like this:
as §2
Background: Damage to the host cells serves as the signal in cytopathic effect assays.

Data set [5] can be described thus: Cytotoxicity against human HEL cells assessed as minimum compound concentration required to causes microscopically detectable alteration of normal cell morphology. In kind it is cell-based. The method in brief: (§4)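 Confluent, non-proliferating cell cultures were exposed to the compounds. The endpoint was the minimum concentration producing a microscopically detectable alteration of normal cell morphology.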

Data set [6] has as its system Mammalian orthoreovirus 1. Nature of the data set: Antiviral activity against Reovirus-1 infected in african green monkey Vero cells assessed as inhibition of virus-induced cytopathogenicity after 4 days. In kind it is functional, organism-based. To be noted: Mammalian orthoreovirus 1, Vero, 96 h. In short, it runs like this:
as §1

Data set [7] deals with Vesicular stomatitis virus. Nature of the data set: Antiviral activity against Vesicular stomatitis virus infected in HEL cells assessed as inhibition of virus-induced cytopathogenicity after 4 days. In kind it is functional, organism-based. As to conditions: 96 h. In short, it runs like this: as §3
Data set [8] relates to Vesicular stomatitis virus. Description: Antiviral activity against Vesicular stomatitis virus infected in HeLa cells assessed as inhibition of virus-induced cytopathogenicity after 4 days. Format: functional, organism-based. As to conditions: 96 h. The method in brief: as §3
A short description of data set [9]: Selectivity index, ratio of CC50 for MDCK cells to IC50 for chloroquine-resistant Plasmodium falciparum K1. In kind it is functional. In short, it runs like this: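 Selectivity index computed as MTS-based CC50 on MDCK cells divided by IC50 against P. falciparum K1.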
Data set [10] in a line: Cytotoxicity against MDCK cells assessed as minimum compound concentration required to causes microscopically detectable alteration of normal cell morphology. To be noted: dog. In kind it is cell-based, Canis lupus familiaris. The method in brief: as §4
The next data set has as its system Human alphaherpesvirus 3. Nature of the data set: Antiviral activity against […] expressing thymidine kinase infected in HEL cells assessed as reduction of virus plaque formation after 4 days. Format: functional, cell-based. As to conditions: Human alphaherpesvirus 3, strain Oka vaccine, 96 h.
The test system of data set [11] is Plasmodium falciparum. Description: Ratio of chloroquine IC50 to compound IC50 for chloroquine-sensitive Plasmodium falciparum 3D7. In kind it is functional.
A short description of data set [12]: Inhibition of beta-hematin formation assessed as Ferriprotoporphyrin IX biomineralisation after 24 hrs. Format: functional. In short, it runs like this:
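Hemin (0.5 mg/ml in DMSO) was mixed with 0.5 M sodium acetate pH 4.4 and compound, then incubated for 24 h at 37 °C. The pellet was washed with DMSO to remove unreacted hemin and dissolved in 0.1 N NaOH, with A405 read. Percent inhibition was taken versus solvent control, and IC50 by curve fitting.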

In data set [13] the test system is Plasmodium falciparum. Description: Ratio of chloroquine IC50 to compound IC50 for chloroquine-sensitive Plasmodium falciparum K1. In kind it is functional.
The test system of the next data set is Nucleic Acid. Nature of the data set: Binding affinity to Escherichia coli pUC18 DNA by spectrofluorometric analysis. Format: nucleic-acid assay. The method in brief: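 Steady-state fluorescence titration at ambient temperature: compound held at 30 μM while DNA was varied (0.3–70 μM), working solutions diluted in methanol. Excitation 320 nm, emission 380 nm, slit 5 nm. Log K was calculated from quenching of the 380 nm emission.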

A value given as a limit tells only on which side of the number the result lay.

What is called inhibition is the share of the control response that was lost under treatment. Usually EC50 stands for the concentration that produces a half-maximal response. One may read the IC50 as the concentration at which inhibition is half-maximal.

Take `CCOC(=O)c1c(C)nc(NCCCCNc2ccnc3cc(Cl)ccc23)nc1-c1ccccc1`: the inhibition in [1] was 100%. In addition, the concentration giving a half-maximal response (EC50) in the data set with Human betaherpesvirus 5 is 1.46 µM; with Coxsackievirus B4, greater than 100 µM; in the data set on Influenza A virus [2], greater than 0.16 µM; with Influenza A virus [3], greater than 0.16 µM; in the data set with Human alphaherpesvirus 1, greater than 100 µM; in the data set on Influenza A virus [4], greater than 0.16 µM. Besides, the EC50 in [6] is greater than 100 µM; in [7] it was greater than 100 µM; in [8], greater than 100 µM; in the data set on Human alphaherpesvirus 3 it was 4 µM. Besides, the MCC in [5] is greater than 20 µM; in data set [10], 800 nM. For the same compound, the “Ratio CC50/IC50” value in data set [9] is listed as 34.41.

Take `Cc1nc(NCCCCNc2ccnc3cc(Cl)ccc23)nc(-c2ccccc2[N+](=O)[O-])c1C(=O)OC(C)C`: the inhibition in data set [1] is 100%; in data set [12], “Dose-dependent effect”. Also, the EC50 with Human betaherpesvirus 5 was greater than 4 µM; in the data set on Coxsackievirus B4, greater than 20 µM; with Influenza A virus [2], greater than 0.8 µM; in the data set with Influenza A virus [3], greater than 0.8 µM; with Human alphaherpesvirus 1, greater than 4 µM; in the data set on Influenza A virus [4] it was greater than 0.8 µM. Further, the concentration for a half-maximal effect (EC50) is greater than 20 µM in data set [6], greater than 4 µM in data set [7], greater than 20 µM in [8] and 4 µM in the data set on Human alphaherpesvirus 3. For the same compound, the “Ratio IC50” value in the data set on Plasmodium falciparum [11] and with Plasmodium falciparum [13] was 56 each time. For the same compound, the concentration for half-maximal inhibition (IC50) in data set [12] is 2 µM. The values for the MCC in data set [5] and in [10] were 20 µM and 4000 nM, respectively. Moreover, in [9], the “Ratio CC50/IC50” value is reported as 638. The log Ks in the data set with Nucleic Acid came out at 5.27.
